Source: ChEMBL document CHEMBL1926522, “PEG-SO(3)H catalyzed synthesis and cytotoxicity of α-aminophosphonates” (Eur J Med Chem, 2012)

What was measured:
K562 [1] = test: Cytotoxicity against human K562 cells after 24 hrs by MTT assay; format: functional, cell-based; details: K562, 24 h
How it was run: (§1)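 Cells from NCCS Pune, grown in RPMI-1640 with 10% heat-inactivated FBS, penicillin/streptomycin and glutamine at 37 °C, 5% CO2. Cells were washed with PBS and exposed for 24 h, first at 1, 10 and 100, then at 2–64. MTT (5 mg/mL in PBS) added for 2 h, then DMSO. IC50 read graphically from concentration vs % inhibition plot. Each point is the average of two determinations.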

COLO 205 [2] = test: Cytotoxicity against human COLO205 cells after 24 hrs by MTT assay; format: functional, cell-based; details: COLO 205, 24 h; how it was run: as §1
K562 [3] = test: Growth inhibition of human K562 cells at 1 uM after 24 hrs by MTT assay relative to control; format: functional; details: K562, 24 h, read-out: GI
How it was run: (§2)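 Exponentially growing cells in RPMI-1640 with 10% heat-inactivated FBS, 37 °C, 5% CO2. Treated 24 h at the single stated concentration. MTT (5 mg/mL in PBS) added for 2 h at 37 °C, then DMSO. Percent proliferation inhibition was calculated versus control. Independent experiments in duplicate, values averaged from two determinations.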

K562 [4] = test: Growth inhibition of human K562 cells at 10 uM after 24 hrs by MTT assay relative to control; format: functional; details: K562, 24 h, read-out: GI; how it was run: as §2
COLO 205 [5] = test: Growth inhibition of human COLO205 cells at 1 uM after 24 hrs by MTT assay relative to control; format: functional; details: COLO 205, 24 h, read-out: GI; how it was run: as §2
COLO 205 [6] = test: Growth inhibition of human COLO205 cells at 10 uM after 24 hrs by MTT assay relative to control; format: functional; details: COLO 205, 24 h, read-out: GI; how it was run: as §2
[7] = Growth inhibition of human HEK293 cells at 1 uM after 24 hrs by MTT assay relative to control; format: cell-based; details: read-out: GI; how it was run: as §2
[8] = Growth inhibition of human HEK293 cells at 10 uM after 24 hrs by MTT assay relative to control; format: cell-based; details: read-out: GI; how it was run: as §2
[9] = Lipophilicity, log P of the compound; format: physicochemical; details: octanol/water

Row | Compound | IC50 (K562 [1]) | IC50 (COLO 205 [2]) | inhibition of growth at 1 µM (K562 [3]) | inhibition of growth at 10 µM (K562 [4]) | inhibition of growth at 1 µM (COLO 205 [5]) | inhibition of growth at 10 µM (COLO 205 [6]) | inhibition at 24 h, 1 µM [7] | inhibition at 24 h, 10 µM [8] | logP [9]
1 | CCOP(=O)(OCC)C(Nc1nccs1)c1ccc(-c2ccncc2)cc1 (configuration not stated) | 24 µM | 10 µM | 0% | 24% | 37.1% | 47.9% | 1% | 2.5% | 
2 | CCOP(=O)(OCC)C(Nc1ccncc1)c1ccc(-c2ccncc2)cc1 (configuration not stated) | 32 µM | 10 µM | 0% | 15.7% | 14% | 53.4% | 0.5% | 1.9% | 
3 | CCOP(=O)(OCC)C(Nc1ccc(F)c(Cl)c1)c1ccc(-c2ccncc2)cc1 (configuration not stated) | 22 µM | 10 µM | 26% | 26.2% | 44.5% | 47% | 0.2% | 1.2% | 
4 | CCOP(=O)(OCC)C(Nc1nc2ccccc2s1)c1ccc(-c2ccncc2)cc1 (configuration not stated) | 35 µM | 15 µM | 0% | 15.7% | 36.6% | 41% | 2.5% | 2.5% | 
5 | CCOP(=O)(OCC)C(Nc1nc2ccc([N+](=O)[O-])cc2s1)c1ccc(-c2ccncc2)cc1 (configuration not stated) | 31 µM | 10 µM | 0.9% | 18.9% | 34.4% | 48.1% | 0% | 0.3% | 
6 | CCOP(=O)(OCC)C(Nc1ccc(Cl)c([N+](=O)[O-])c1)c1ccc(-c2ccncc2)cc1 (configuration not stated) | 19 µM | 12 µM | 14.3% | 24.9% | 35% | 45.1% | 1.2% | 3.4% | 
7 | CCOP(=O)(OCC)C(NCc1cccnc1)c1ccc(-c2ccncc2)cc1 (configuration not stated) | 10 µM | 8 µM | 26% | 48.4% | 27.6% | 60.1% | 3.1% | 3.6% | 4.55
8 | CCOP(=O)(OCC)C(Nc1cccc([N+](=O)[O-])c1)c1ccc(-c2ccncc2)cc1 (configuration not stated) | 20 µM | 14 µM | 0% | 25.8% | 39.5% | 41.1% | 0% | 1.2% | 
9 | CCOP(=O)(OCC)C(Nc1cccc(Br)c1)c1ccc(-c2ccncc2)cc1 (configuration not stated) | 10 µM | 5 µM | 41.7% | 53.8% | 31.3% | 71.6% | 1% | 2.3% | 5.72
10 | CCOP(=O)(OCC)C(Nc1ccccc1)c1ccc(-c2ccncc2)cc1 (configuration not stated) | > 100 µM | 18 µM | 0% | 0% | 18.1% | 31% | 0% | 0% | 
